Ki and Kb data for 18 molecules are collected here from ChEMBL document CHEMBL1132476, “Design and synthesis of novel alpha(1)(a) adrenoceptor-selective antagonists. 1. Structure-activity relationship in dihydropyrimidinones” (J Med Chem, 1999).

“And” between values parts separate entries of the source, which are not always exact repeats. Equal entries are not always repeated.

Assay [1] has as its target T1, Alpha-1D adrenergic receptor (Homo sapiens, UniProt P25100).
T1 sequence (P25100 whole entry): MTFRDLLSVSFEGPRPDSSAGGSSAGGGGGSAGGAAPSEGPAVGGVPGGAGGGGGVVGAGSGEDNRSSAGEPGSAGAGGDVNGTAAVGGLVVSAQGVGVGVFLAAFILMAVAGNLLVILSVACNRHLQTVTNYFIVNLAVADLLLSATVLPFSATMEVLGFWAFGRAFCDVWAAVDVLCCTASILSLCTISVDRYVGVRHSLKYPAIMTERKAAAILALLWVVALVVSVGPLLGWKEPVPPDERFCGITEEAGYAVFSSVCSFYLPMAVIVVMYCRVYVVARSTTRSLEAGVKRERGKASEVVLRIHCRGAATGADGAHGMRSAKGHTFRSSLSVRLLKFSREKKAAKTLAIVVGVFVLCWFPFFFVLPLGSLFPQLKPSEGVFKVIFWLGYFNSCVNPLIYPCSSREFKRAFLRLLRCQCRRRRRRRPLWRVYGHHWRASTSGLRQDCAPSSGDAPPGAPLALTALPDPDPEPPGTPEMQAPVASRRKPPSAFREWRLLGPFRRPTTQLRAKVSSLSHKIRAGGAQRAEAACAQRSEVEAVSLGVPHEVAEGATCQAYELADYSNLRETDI
The assay can be described thus: In vitro binding affinity against Alpha-1D adrenergic receptor of cloned human receptor.

For assay [2], the target named is T2, Alpha-1B adrenergic receptor (Homo sapiens, UniProt P35368).
T2 sequence (P35368 whole entry): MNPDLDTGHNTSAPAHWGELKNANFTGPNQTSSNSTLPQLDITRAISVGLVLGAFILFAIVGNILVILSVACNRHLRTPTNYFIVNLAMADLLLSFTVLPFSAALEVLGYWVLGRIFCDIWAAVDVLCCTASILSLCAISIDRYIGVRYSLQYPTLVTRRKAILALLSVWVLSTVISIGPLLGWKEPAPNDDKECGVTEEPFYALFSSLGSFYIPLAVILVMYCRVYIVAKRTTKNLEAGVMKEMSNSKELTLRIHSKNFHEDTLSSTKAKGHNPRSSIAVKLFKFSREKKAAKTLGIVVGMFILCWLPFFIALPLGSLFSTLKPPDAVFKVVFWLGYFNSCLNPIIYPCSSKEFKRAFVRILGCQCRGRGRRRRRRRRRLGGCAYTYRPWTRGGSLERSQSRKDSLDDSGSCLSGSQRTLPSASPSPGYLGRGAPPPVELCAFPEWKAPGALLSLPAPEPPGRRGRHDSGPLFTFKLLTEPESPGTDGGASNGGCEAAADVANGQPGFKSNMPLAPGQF
The assay can be described thus: In vitro binding affinity against Alpha-1B adrenergic receptor of cloned human receptor.

Assay [3] concerns the target T3, Alpha-1A adrenergic receptor (Homo sapiens, UniProt P35348).
T3 sequence (P35348 whole entry): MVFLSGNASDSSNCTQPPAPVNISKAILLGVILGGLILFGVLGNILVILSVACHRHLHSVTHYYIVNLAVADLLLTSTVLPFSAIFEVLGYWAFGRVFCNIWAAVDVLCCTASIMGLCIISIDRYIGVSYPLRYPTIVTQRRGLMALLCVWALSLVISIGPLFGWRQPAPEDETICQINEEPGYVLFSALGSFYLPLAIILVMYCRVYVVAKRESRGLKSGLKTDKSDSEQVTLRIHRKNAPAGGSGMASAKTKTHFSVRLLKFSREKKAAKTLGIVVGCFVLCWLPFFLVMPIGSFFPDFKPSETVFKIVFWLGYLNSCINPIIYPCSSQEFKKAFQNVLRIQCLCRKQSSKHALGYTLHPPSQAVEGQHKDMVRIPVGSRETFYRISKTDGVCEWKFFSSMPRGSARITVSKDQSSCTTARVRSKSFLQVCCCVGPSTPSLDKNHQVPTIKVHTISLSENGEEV
Description: In vitro binding affinity against Alpha-1A adrenergic receptor of cloned human receptor.

The next assay is filed under the species Rattus norvegicus. The assay can be described thus: Antagonism against phenylephrine induced contractions in isolated prostate tissue of rat. It counts as functional, Prostate gland. The procedure, abridged:
(§1)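 Isolated prostate strips (rat or dog) contracted with phenylephrine as agonist. Antagonist potency is expressed as Kb, derived from the shift in the agonist response by a previously published method.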

In assay [4] the target is T4, Alpha-1A adrenergic receptor (Rattus norvegicus, UniProt P43140).
T4 sequence (P43140 whole entry): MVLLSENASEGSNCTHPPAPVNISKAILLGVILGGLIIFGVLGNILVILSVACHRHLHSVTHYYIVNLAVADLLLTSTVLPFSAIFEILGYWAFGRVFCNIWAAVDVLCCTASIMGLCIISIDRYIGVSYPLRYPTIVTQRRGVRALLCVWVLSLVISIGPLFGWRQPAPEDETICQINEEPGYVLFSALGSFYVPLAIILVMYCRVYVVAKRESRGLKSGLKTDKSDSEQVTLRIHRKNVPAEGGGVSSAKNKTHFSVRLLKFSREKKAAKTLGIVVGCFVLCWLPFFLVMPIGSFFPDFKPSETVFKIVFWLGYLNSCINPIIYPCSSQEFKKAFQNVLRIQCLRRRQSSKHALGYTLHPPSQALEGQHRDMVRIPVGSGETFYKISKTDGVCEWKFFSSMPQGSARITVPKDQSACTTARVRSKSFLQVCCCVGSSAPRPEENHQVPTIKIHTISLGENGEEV
Description: In vitro binding affinity against Alpha-1A adrenergic receptor in isolated prostate tissue of rat. It counts as tissue-based, Prostate gland.

The species entered for the next assay is Homo sapiens. Description: Antagonism against phenylephrine induced contractions in isolated prostate tissue of human. The settings on record: Prostate gland. It counts as functional.
The next assay is filed under the species Canis familiaris. Description: Antagonism against phenylephrine induced contractions in isolated prostate tissue of dog. It counts as functional, Canis lupus familiaris, Prostate gland. The method, boiled down: as §1

The term Ki denotes a dissociation constant, usually derived from enzyme kinetics or from competition with a known ligand. A higher Ki goes with lower affinity. In the case of `CCC1=C(C(=O)NC)C(c2ccc([N+](=O)[O-])cc2)N(C(=O)NCCCN2CCC(C(=O)OC)(c3ccccc3)CC2)C(=O)N1` (centres undefined), the Ki in assay [1] worked out at 398 nM; in assay [2], 139 nM; in assay [3] it was 1.2 nM.
For `COC(=O)C1=C(C)NC(=O)N(C(=O)NCCCN2CCC(C(=O)OC)(c3ccccc3)CC2)C1c1ccc2nonc2c1` (centres undefined), the Ki in assay [1] came out at 93 nM; in assay [2] it was 27 nM; in assay [3], 0.1 nM.
Take `COC(=O)C1=C(C)NC(=O)N(C(=O)NCCCN2CCC(C(=O)OC)(c3ccccc3)CC2)C1c1cccc(Cl)c1` (centres undefined): the Ki in assay [1] was found to be 180 nM; in assay [2], 50 nM; in assay [3], 1.1 nM.
As for `COC(=O)C1(c2ccccc2)CCN(CCCNC(=O)N2C(=O)NC(C)=C(C(N)=O)C2c2ccc([N+](=O)[O-])cc2)CC1` (centres undefined), the Ki turned out to be 140 nM in assay [1], 100 nM in assay [2] and 0.7 nM in assay [3].
For `COC(=O)C1=C(C)NC(=O)N(C(=O)NCCCN2CCC(C(=O)OC)(c3ccccc3)CC2)C1c1ccc(Cl)cc1` (centres undefined), the Ki is 170 nM in assay [1], 48 nM in assay [2] and 4.5 nM in assay [3].
Consider `COC(=O)C1=C(C)NC(=O)N(C(=O)NCCCN2CCC(C(=O)OC)(c3ccccc3)CC2)C1c1ccc(F)cc1F` (centres undefined), for which the Ki in assay [1] is 180 nM; in assay [2] it was 88 nM; in assay [3], 0.2 nM.
The like results for `CCOC(=O)C1=C(C)NC(=O)N(C(=O)NCCCN2CCC(C(=O)OC)(c3ccccc3)CC2)C1c1ccc([N+](=O)[O-])cc1` (centres undefined) were, in that order, 91 nM, 15 nM and 0.3 nM.
As usually defined, the Kb is the equilibrium dissociation constant of an antagonist, usually derived from a functional assay. The low end stands for a more potent antagonist, the high end for a less potent antagonist. Consider `CCC1=C(C(N)=O)C(c2ccc([N+](=O)[O-])cc2)N(C(=O)NCCCN2CCC(C(=O)OC)(c3ccccc3)CC2)C(=O)N1` (centres undefined), for which the antagonist dissociation constant (Kb) in the assay listed under Rattus norvegicus is 2 nM; in the assay listed under Homo sapiens, 0.04 nM; in the assay filed under Canis familiaris, 0.85 nM. The affinity in assay [4], expressed as Ki, was 0.58 nM.
As for `COC(=O)C1=C(C)NC(=O)N(C(=O)NCCCN2CCC(C(=O)OC)(c3ccccc3)CC2)C1c1cccc(C)c1` (centres undefined), the inhibitory constant (Ki) in assay [1] was 320 nM; in assay [2], 110 nM; in assay [3], 1.8 nM.
With `COC(=O)C1=C(C)NC(=O)N(C(=O)NCCCN2CCC(C(=O)OC)(c3ccccc3)CC2)C1c1ccc(C)cc1` (centres undefined), the Ki in assay [1] was 220 nM; in assay [2] it was 77 nM; in assay [3], 8 nM.
The matching figures for `COC(=O)C1=C(C)NC(=O)N(C(=O)NCCCN2CCC(c3ccccc3)(c3ccccc3)CC2)C1c1ccc([N+](=O)[O-])cc1` (centres undefined): 120 nM, 27 nM and 5 nM.
Consider `COC(=O)C1=C(C)NC(=O)N(C(=O)NCCCN2CCC(C(=O)OC)(c3ccccc3)CC2)C1c1cccc(F)c1` (centres undefined), for which the Ki in assay [1] was 150 nM; in assay [2] it was 67 nM; in assay [3], 1.5 nM.
`CCC1=C(C(N)=O)C(c2ccc(F)cc2F)N(C(=O)NCCCN2CCC(C(=O)OC)(c3ccccc3)CC2)C(=O)N1` (centres undefined): the Ki in assay [1] stood at 440 nM; in assay [2], 340 nM.
In the case of `CNC(=O)C1=C(C)NC(=O)N(C(=O)NCCCN2CCC(C(=O)OC)(c3ccccc3)CC2)C1c1ccc([N+](=O)[O-])cc1` (centres undefined), the Ki in assay [1] came out at 270 nM; in assay [2] it was 100 nM; in assay [3], 2.1 nM.
Regarding `COC(=O)C1(c2ccccc2)CCN(CCCNC(=O)N2C(=O)NC(C)=C(C(=O)O)C2c2ccc([N+](=O)[O-])cc2)CC1` (centres undefined), the Ki is 2600 nM in assay [1], 1600 nM in assay [2] and 10 nM in assay [3].
For the molecule `CCC1=C(C(=O)OC)C(c2ccc([N+](=O)[O-])cc2)N(C(=O)NCCCN2CCC(C(=O)OC)(c3ccccc3)CC2)C(=O)N1` (centres undefined), the Ki was 87 nM in assay [1], 37 nM in assay [2] and 0.8 nM in assay [3].
Consider `COC(=O)C1=C(C)NC(=O)N(C(=O)NCCCN2CCC(C(=O)OC)(c3ccccc3)CC2)C1c1ccc([N+](=O)[O-])cc1` (centres undefined), for which the Ki was 180 nM and 100 nM and 80 nM in assay [1]; 81 nM and 28 nM and 19 nM in assay [2]; 0.4 nM and 0.5 nM and 2.1 nM in assay [3].
`COC(=O)C1=C(C)NC(=O)N(C(=O)NCCCN2CCC(C(=O)OC)(c3ccccc3)CC2)C1c1ccc(F)cc1` (centres undefined): the Ki amounted to 180 nM in assay [1], 78 nM in assay [2] and 1.2 nM in assay [3].
